In brackets after ≈: the same amount, converted by molar mass.
How the values were obtained:
[1] = Cytotoxicity against human BCA1 cells after 2 to 4 days by SRB assay; type: functional; details: read-out: ED50 (the source's name)
Summary of the method: (§1)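 Test compounds in 10% DMSO added to cell suspensions and incubated 2–4 days at 37° (100% humidity, 5% CO2). Cells fixed with cold 50% TCA for 1 h at 4°, stained with sulforhodamine B, washed with 1% HOAc and solubilized in 10 mM Tris base. OD read at 515 nm; percent growth calculated relative to controls. Top concentration tested 20 μg/ml.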

Col2 = assay: Cytotoxicity against human Col2 cells after 2 to 4 days by SRB assay; type: functional; details: read-out: ED50 (the source's name); summary of the method: as §1
[2] = Cytotoxicity against multidrug-resistant human KBV1 cells at 1 ug/mL after 2 to 4 days by SRB assay in presence of vinblastine; type: functional; details: KB-V1, read-out: ED50 (the source's name)
SK-MEL-2 = assay: Cytotoxicity against human SK-MEL-2 cells after 2 to 4 days by SRB assay; type: functional; details: read-out: ED50 (the source's name); summary of the method: as §1
[3] = Cytotoxicity against drug-sensitive human KB3 cells after 2 to 4 days by SRB assay; type: functional; details: read-out: ED50 (the source's name); summary of the method: as §1
ZR-75-1 = assay: Cytotoxicity against human ZR-75-1 cells after 2 to 4 days by SRB assay; type: functional; details: read-out: ED50 (the source's name); summary of the method: as §1
KBV1 = assay: (§2) Displacement of [3H]vinblastine from p-glycoprotein in multidrug-resistant human KBV1 cell membrane vesicles by liquid scintillation counting; type: cell membranes
Summary of the method: (§3)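 Membrane vesicles were made from KB-V1 cells by homogenization, a 35% sucrose cushion and 100,000 × g pelleting. Incubated 20 min at room temperature, then filtered onto BSA-prewashed glass fiber. Nonspecific binding taken with 1 mM unlabeled vinblastine. Read by scintillation counting and expressed as percent.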

[4] = as §2; type: cell membranes; summary of the method: as §3
P388 = assay: Cytotoxicity against mouse P388 cells after 2 to 4 days by SRB assay; type: functional; details: read-out: ED50 (the source's name); summary of the method: as §1
[5] = Cytotoxicity against multidrug-resistant human KBV1 cells after 2 to 4 days by SRB assay in absence of vinblastine; type: functional; details: KB-V1, read-out: ED50 (the source's name)
Summary of the method: (§4)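 SRB growth assay on KB-V1 cells (compounds in 10% DMSO, 2–4 days at 37°, 5% CO2, TCA fixation, OD 515 nm, percent growth versus controls). Cells were given a range of compound concentrations, either alone or together with 1 μg/ml vinblastine.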

[6] = Cytotoxicity against human LUC1 cells after 2 to 4 days by SRB assay; type: functional; details: read-out: ED50 (the source's name); summary of the method: as §1
LNCaP = assay: Cytotoxicity against human LNCAP cells after 2 to 4 days by SRB assay; type: functional; details: read-out: ED50 (the source's name); summary of the method: as §1
A-431 = assay: Cytotoxicity against human A431 cells after 2 to 4 days by SRB assay; type: functional; details: read-out: ED50 (the source's name); summary of the method: as §1
[7] = Cytotoxicity against multidrug-resistant human KBV1 cells after 2 to 4 days by SRB assay in presence of vinblastine; type: functional; details: KB-V1, read-out: ED50 (the source's name); summary of the method: as §4

Compound	EC50 [1] [µg/mL]	EC50 (Col2) [µg/mL]	EC50 [2] [µg/mL]	EC50 (SK-MEL-2) [µg/mL]	EC50 [3] [µg/mL]	EC50 (ZR-75-1) [µg/mL]	ED50 (KBV1)	IC50 [4] [µg/mL]	EC50 (P388) [µg/mL]	EC50 [5] [µg/mL]	EC50 [6] [µg/mL]	EC50 (LNCaP) [µg/mL]	EC50 (A-431) [µg/mL]	EC50 [7] [µg/mL]
COC[C@H](Cc1ccc(OC)c(OC)c1)[C@H](COC)Cc1ccc(OC)c(OC)c1 [PHYLLANTHIN]	> 20	> 20	2.1	> 20	> 20	> 20	Dose-dependent effect	28 (≈ 66.9 µM)	> 20	9 (≈ 21.5 µM)	> 20	> 20	> 20	
COC[C@@H]1Cc2cc(OC)c3c(c2[C@H](c2ccc(OC)c(OC)c2)[C@H]1COC)OCO3 [HYPOPHYLLANTHIN]	> 20	> 20		> 20	> 20	> 20		> 160	> 20	> 20	> 20	> 20	> 20	3.8
